# Assay results pooled from the literature.
# Compare with care: the assays were run in different laboratories.
# ABL1 M351T: Tyrosine-protein kinase ABL1 (ABL1, Homo sapiens, UniProt P00519, M351T)
# ABL1 F317I phosphorylated: Tyrosine-protein kinase ABL1, phosphorylated (ABL1, Homo sapiens, UniProt P00519, F317I)
# ABL1 Q252H phosphorylated: Tyrosine-protein kinase ABL1, phosphorylated (ABL1, Homo sapiens, UniProt P00519, Q252H)
# ABL1 Q252H non-phosphorylated: Tyrosine-protein kinase ABL1, non-phosphorylated (ABL1, Homo sapiens, UniProt P00519, Q252H)
# ABL1 H396P phosphorylated: Tyrosine-protein kinase ABL1, phosphorylated (ABL1, Homo sapiens, UniProt P00519, H396P)
# ABL1 non-phosphorylated: Tyrosine-protein kinase ABL1, non-phosphorylated (ABL1, Homo sapiens, UniProt P00519)
# ABL1 Q252H: Tyrosine-protein kinase ABL1 (ABL1, Homo sapiens, UniProt P00519, Q252H)
# ABL1 F317L phosphorylated: Tyrosine-protein kinase ABL1, phosphorylated (ABL1, Homo sapiens, UniProt P00519, F317L)
# ABL1 T315I non-phosphorylated: Tyrosine-protein kinase ABL1, non-phosphorylated (ABL1, Homo sapiens, UniProt P00519, T315I)
SMILES,target,assay,conditions,remaining binding [%]
CN(C)c1nccc(-c2cnn3ncccc23)n1,ABL1 M351T,binding,1 µM,100
C=CC(=O)N1CCC(C(=O)NCC(=O)N2CCN(c3nc(-c4cnc(N)nc4C(F)F)nc(N4CCOCC4)n3)CC2)CC1,ABL1 F317I phosphorylated,"binding, competition with immobilised ligand",1 µM,94
O=C(Nc1c[nH]nc1C(=O)NC1CCNCC1)c1cc(F)cc(F)c1,ABL1 Q252H phosphorylated,"binding, competition with immobilised ligand",1 µM,99
C[C@@H](c1ccc(-n2cnc3c(N)ncnc32)cc1)N1CCc2nn(C)c(Cc3ccccc3)c2C1=O,ABL1 Q252H phosphorylated,"binding, competition with immobilised ligand",0.1 µM,72
CC(C)(O)c1cncc(-c2nc3ccc(F)cc3n2C2CC2)c1,ABL1 Q252H non-phosphorylated,"cell-free assay, competition with immobilised ligand",1 µM,89
Nc1ncc2c(n1)-c1c([nH]c3ccc(C#CC4CC4)cc13)CCCC2,ABL1 H396P phosphorylated,"binding, competition with immobilised ligand",1 µM,93
c1cncc(-c2cccc(Nc3nccc(NC4CCCCC4)n3)c2)c1,ABL1 non-phosphorylated,"binding, competition with immobilised ligand",10 µM,35
CCN1CCN(Cc2ccc(C(=O)Nc3ccc(C)c(Oc4ccc5c(c4)CC(=O)N5)c3)cc2C(F)(F)F)CC1,"Tyrosine-protein kinase ABL1, phosphorylated (ABL1, Homo sapiens, UniProt P00519, T315I)","binding, competition with immobilised ligand",1 µM,88
CN(C)c1nccc(-c2cnc3ncccn23)n1,ABL1 Q252H,binding,1 µM,72
COc1ncc2cc3ccccc3nc2c1C#N,ABL1 Q252H phosphorylated,"cell-free assay, competition with immobilised ligand",5 µM,99
CC1CCCN1c1nccc(-c2cnn3ncccc23)n1 (stereo not drawn),ABL1 Q252H,binding,1 µM,97
CCOC(=O)c1cc2cc(-c3cc(C(=O)NCc4ccc(C(=O)O)cc4)nn3C)ccc2[nH]1,ABL1 H396P phosphorylated,"cell-free assay, competition with immobilised ligand",0.1 µM,85
C[C@@H]1CCN(c2nccc(-c3cnn4ncccc34)n2)C1,ABL1 non-phosphorylated,binding,1 µM,81
CCS(=O)(=O)c1cc2cc(C[C@](O)(CC(C)(C)c3ccc(F)cc3C(N)=O)C(F)(F)F)[nH]c2cn1,ABL1 non-phosphorylated,"cell-free assay, competition with immobilised ligand",1 µM,100
O=C(NCCCN1CCOCC1)c1ccc(Nc2ncc(Cl)c(-c3ccc(Cl)s3)n2)cc1,"Tyrosine-protein kinase ABL1, phosphorylated (ABL1, Homo sapiens, UniProt P00519, M351T)","binding, competition with immobilised ligand",1 µM,27
COCCOc1nc(-c2ccc(Cl)nc2)nc2c1CN(C(=O)c1ncn3ccccc13)CC2,"Tyrosine-protein kinase ABL1, phosphorylated (ABL1, Homo sapiens, UniProt P00519, E255K)","binding, competition with immobilised ligand",0.1 µM,100
c1cnn2ncc(-c3ccnc(N4CCC45COC5)n3)c2c1,ABL1 M351T,binding,1 µM,48
COc1cccc(CNC(=O)c2nc3scc(COCc4ccc(C(=O)O)cc4)c3c(=O)[nH]2)c1,ABL1 F317L phosphorylated,"cell-free assay, competition with immobilised ligand",1 µM,87.2
CN(c1nccc(-c2cnn3ncccc23)n1)C1CC1,ABL1 Q252H,binding,1 µM,100
O=C(NCC1CCOCC1)c1n[nH]cc1NC(=O)c1c(F)cccc1F,ABL1 F317I phosphorylated,"binding, competition with immobilised ligand",1 µM,84
COc1cnc(Nc2cccc(S(N)(=O)=O)c2)nc1N1CCN(c2ccccc2)C(=O)C1,ABL1 Q252H phosphorylated,"binding, competition with immobilised ligand",1 µM,87
CN(C(=O)c1ccccc1)c1cc(N(C)c2ccc3c(c2)CCc2ccc(C(=O)NCCN4CCOCC4)cc2C3=O)ccc1F,ABL1 H396P phosphorylated,"cell-free assay, competition with immobilised ligand",1 µM,100
O=C(c1ccc(Nc2nccc(-c3cc4ccccc4s3)n2)cc1)N1CCC(N2CCCC2)CC1,ABL1 F317L phosphorylated,"binding, competition with immobilised ligand",1 µM,100
CNC(=O)Nc1ccc2c(c1)[C@@]1(CC2)OC(=O)N(CC(=O)N(Cc2ccc(F)cc2)[C@@H](C)C(F)(F)F)C1=O,"Tyrosine-protein kinase ABL1, phosphorylated (ABL1, Homo sapiens, UniProt P00519, Y253F)","cell-free assay, competition with immobilised ligand",1 µM,100
CC(C)(C)c1ccc(-c2nc(CBr)nn2-c2cccc(O)c2)cc1,ABL1 non-phosphorylated,"cell-free assay, competition with immobilised ligand",10 µM,82
N[C@@H]1CCN(c2nccc(-c3cnn4ncccc34)n2)C1,ABL1 M351T,binding,1 µM,100
O=C(c1ccc(Nc2ncc(Cl)c(-c3cc4ccccc4s3)n2)cc1)N1CCC(N2CCCC2)CC1,ABL1 H396P phosphorylated,"binding, competition with immobilised ligand",1 µM,13
N#Cc1ccccc1CSc1nnc2c(n1)[nH]c1ccccc12,ABL1 non-phosphorylated,"binding, competition with immobilised ligand",10 µM,86
C[C@@H]1CN(c2cc(-c3nn(C)c4ccc(OC5(C)CC5)cc34)ncn2)C[C@H](C)O1,ABL1 F317I phosphorylated,binding,1 µM,75
CN1CCN(c2ccc(Nc3nccc(-c4cccc([N+](=O)[O-])c4)n3)cc2C(F)(F)F)CC1,ABL1 M351T,binding,10 µM,2.7
Cc1cnc(Nc2ccc(C(=O)N3CCC(N4CCCC4)CC3)cc2)nc1-c1cc2ccccc2s1,ABL1 T315I non-phosphorylated,"binding, competition with immobilised ligand",1 µM,0.1
CNC(=O)[C@@H]1CC[C@@H](n2c(-c3ccc4cnccc4c3)nc3ccc(C(=O)NCc4cccc(C(N)=O)c4)cc32)C1,ABL1 T315I non-phosphorylated,"binding, competition with immobilised ligand",1 µM,100
O=C(NCCCN1CCOCC1)c1ccc(Nc2nccc(-c3cc4ccccc4s3)n2)cc1,"Tyrosine-protein kinase ABL1, non-phosphorylated (ABL1, Homo sapiens, UniProt P00519, F317L)","binding, competition with immobilised ligand",1 µM,90
COc1ccnn2ncc(-c3ccnc(N(C)C)n3)c12,"Tyrosine-protein kinase ABL1, phosphorylated (ABL1, Homo sapiens, UniProt P00519)",binding,1 µM,73
O=C(c1ccc(Nc2ncc(Cl)c(-c3ccc(Cl)s3)n2)cc1)N1CCC(N2CCCC2)CC1,ABL1 Q252H non-phosphorylated,"binding, competition with immobilised ligand",1 µM,1
COc1cnc(Nc2cccc(S(N)(=O)=O)c2)nc1N1CCN(c2ccccc2)CC1,ABL1 Q252H phosphorylated,"binding, competition with immobilised ligand",1 µM,72
